Results on one compound are retold here after ChEMBL document CHEMBL3085673, “The design of a novel series of muscarinic receptor antagonists leading to AZD8683, a potential inhaled treatment for COPD” (Bioorg Med Chem Lett, 2013).

Where only a bound is given, the exact number is not on record here.

Data set [1] concerns Cavia porcellus. The data set can be described thus: Inhibition of methacholine-induced bronchoconstriction in Dunkin-Hartley guinea pig administered via intratracheal/intranasal after 2 to 4 hrs relative to control. It counts as functional. Particulars: inhaled or nasal. A digest of the protocol:
(§1)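 Dunkin-Hartley guinea pigs dosed in 0.9% saline by intratracheal or intranasal microsprayer under halothane. At 2, 4, 24 or 48 h, animals were terminally anaesthetised with pentobarbitone and ventilated at 60 breaths/min, 2 mL tidal volume. Peak respiratory resistance measured after IV methacholine 10 μg/kg. Percent inhibition calculated against a time-matched vehicle group. For duration, dosing was at the ED80 dose, measured or predicted from trachea potency.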

Data set [2] in a line: Intrinsic clearance in human liver microsomes. The data set is classed as ADME. Particulars: read-out: CLH.
Data set [3] is described as follows: Plasma protein binding in human. It counts as ADME, cell-free. Particulars: read-out: PPB (converted).
Data set [4] in a line: Therapeutic index, ratio of ED80 for methacholine-induced bronchoconstriction in Dunkin-Hartley guinea pig to EC50 for reduction of pilocarpine-induced salivation in guinea pig. It counts as organism-based, Cavia porcellus. Particulars: in vivo, read-out: TI.
Data set [5] has as its target Muscarinic acetylcholine receptor M3 (Homo sapiens, UniProt P20309). The data set can be described thus: Displacement of [3H]NMS from recombinant human M3 receptor expressed in CHO-K1 cells after 16 hrs by SPA method. The data set is classed as cell-based. The procedure, abridged:
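Nonspecific binding defined with atropine 1 µM; eight total-binding replicates per plate. Incubated at room temperature at least 16 h to equilibrium before counting; n ≥ 2.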

The target in data set [6] is Muscarinic acetylcholine receptor M3 (Cavia porcellus, UniProt Q8VH26). As to the kind of experiment: Antagonist activity at M3 receptor in Dunkin-Hartley guinea pig trachea assessed as inhibition of methacholine-induced airway smooth muscle contraction after 1 to 4 hrs. Particulars: read-out: pA2 (converted). A digest of the protocol:
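Isolated guinea pig tracheal rings equilibrated 1 h, re-tensioned to 1 g, primed with methacholine, then a cumulative methacholine curve (3 × 10^-9 to 3 × 10^-5 M). Vehicle or compound equilibrated 1 or 4 h before a second curve (3 × 10^-9 to 1 × 10^-3 M final). Isometric force as % of curve-1 maximum. pA2 calculated from vehicle and test A50 values; n = 2.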

Data set [7] concerns Cavia porcellus. The data set can be described thus: Inhibition of methacholine-induced bronchoconstriction in Dunkin-Hartley guinea pig administered via intratracheal/intranasal after 48 hrs relative to control. It counts as functional. The procedure, abridged: as §1
Data set [8] is described as follows: Half life in guinea pig lung administered via intratracheal instillation at 1 ug/kg by HPLC-MS analysis. The data set is classed as ADME, tissue-based, Cavia porcellus. The following applies: inhaled or intranasal, 0.001 mg/kg. The procedure, abridged: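 Halothane-anaesthetised guinea pigs given 1 μg/kg by intratracheal instillation. Lungs collected at 0.25-24 h after barbiturate overdose, homogenised in phosphate buffer and added to ice-cold methanol. Supernatant analysed by mass spectrometry/HPLC.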

Data set [9] relates to Cavia porcellus. The data set can be described thus: Toxicity in guinea pig assessed as reduction of pilocarpine-induced salivation administered via intranasal administered for 4 hrs followed by pilocarpine challenge measured every 5 mins for 15 mins. It counts as organism-based. A digest of the protocol:
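Compound or vehicle given intranasally under halothane. At 4 h, animals were anaesthetised with urethane and the mouth dried with gauze for 5 min. Baseline saliva taken on a pre-weighed pad over 5 min. Pilocarpine 0.6 mg/kg given subcutaneously, then pads replaced every 5 min for 15 min and saliva quantified by pad weight gain.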

For data set [10], the system named is Cavia porcellus. As to the kind of experiment: Inhibition of methacholine-induced bronchoconstriction in Dunkin-Hartley guinea pig administered via intratracheal/intranasal after 24 hrs relative to control. It counts as functional. A digest of the protocol: as §1

Muscarinic acetylcholine receptor M3 (Homo sapiens, UniProt P20309), sequence (P20309 whole entry): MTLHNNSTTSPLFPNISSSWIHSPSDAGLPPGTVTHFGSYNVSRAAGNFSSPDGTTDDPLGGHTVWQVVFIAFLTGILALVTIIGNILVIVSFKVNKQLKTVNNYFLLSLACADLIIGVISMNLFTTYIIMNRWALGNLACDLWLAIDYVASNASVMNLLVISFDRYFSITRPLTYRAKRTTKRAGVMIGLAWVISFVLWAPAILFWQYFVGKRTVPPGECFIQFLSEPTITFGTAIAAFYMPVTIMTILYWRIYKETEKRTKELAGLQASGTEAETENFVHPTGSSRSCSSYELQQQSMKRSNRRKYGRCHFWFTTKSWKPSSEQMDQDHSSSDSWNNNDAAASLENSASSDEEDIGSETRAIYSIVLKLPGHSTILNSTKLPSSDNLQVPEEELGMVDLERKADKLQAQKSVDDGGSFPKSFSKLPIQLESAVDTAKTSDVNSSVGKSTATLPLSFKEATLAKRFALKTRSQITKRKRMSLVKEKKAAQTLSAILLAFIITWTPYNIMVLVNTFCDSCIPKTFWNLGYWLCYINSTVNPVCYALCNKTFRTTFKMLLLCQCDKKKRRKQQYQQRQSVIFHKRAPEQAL
Muscarinic acetylcholine receptor M3 (Cavia porcellus, UniProt Q8VH26), sequence (Q8VH26 whole entry): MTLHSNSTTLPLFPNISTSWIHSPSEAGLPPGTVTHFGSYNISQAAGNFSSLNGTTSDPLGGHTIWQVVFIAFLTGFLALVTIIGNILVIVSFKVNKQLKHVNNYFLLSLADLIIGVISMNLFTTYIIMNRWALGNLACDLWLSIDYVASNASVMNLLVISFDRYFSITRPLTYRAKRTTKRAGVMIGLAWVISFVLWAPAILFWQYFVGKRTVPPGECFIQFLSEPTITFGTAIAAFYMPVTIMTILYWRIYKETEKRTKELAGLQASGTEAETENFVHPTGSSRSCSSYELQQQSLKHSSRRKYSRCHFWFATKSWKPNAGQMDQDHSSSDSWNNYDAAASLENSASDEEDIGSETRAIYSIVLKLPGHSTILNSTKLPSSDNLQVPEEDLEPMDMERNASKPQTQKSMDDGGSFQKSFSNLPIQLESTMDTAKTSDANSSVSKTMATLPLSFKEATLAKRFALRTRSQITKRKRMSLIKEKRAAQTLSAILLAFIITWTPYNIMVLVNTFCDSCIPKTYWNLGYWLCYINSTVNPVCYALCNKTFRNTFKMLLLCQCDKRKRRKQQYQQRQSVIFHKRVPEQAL

In the data set with Cavia porcellus [1], `O=C(C[N+]12CCC(CC1)[C@@H](OC(=O)C1(C3=CC=CC3)CCCCCC1)C2)Nc1cnccn1` registered an ED80 of 1 µg/kg. Further, the microsomal CLint in [2] came out at 43 µL/min/mg. The fraction unbound in data set [3] is 0.075. In [4], the selectivity ratio is not below 10. Besides, the IC50 in data set [5] is less than 0.126 nM. Further, in [6], the Kb is 0.126 nM. For the same compound, the “inhibition (INH)” value stood at 73% with Cavia porcellus [7] and 88% in the data set on Cavia porcellus [10]. The compound also gave a half-life in [8] of 23 h. Besides, the EC50 with Cavia porcellus [9] was more than 10 µg/kg.
